ChEMBL document CHEMBL3272198, “Preparation and in vitro antifungal activities of some quinolizidine derived hemiaminals and beta-tert-amino sulfides” (1976)
Calls of active or inactive are those of the source. The rule behind the calls is not given here.

How the values were obtained:
Assay type in all cases: functional
[1] = test system: Histoplasma capsulatum; assay: Antifungal activity against Histoplasma capsulatum Darling isolate 1098 at 80 ug/ml after 1 week (reference value: 12 mm)
[2] = test system: Histoplasma capsulatum; assay: Antifungal activity against Histoplasma capsulatum Darling isolate 1106 at 80 ug/ml after 2 weeks (reference value: 25 mm)
[3] = test system: Blastomyces dermatitidis; assay: Antifungal activity against Blastomyces dermatitidis Gilchrist & Stokes isolate 1107 at 10 ug/ml after 1 week (reference value: 20 mm); settings: Gilchrist & Stokes isolate 1107, 168 h, read-out: DIZ
Outline: (§1)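 Mycelial phase grown on Sabouraud dextrose agar at 25°C. Agar pH was set to 6 before the test solution was added and was 5.0-5.5 after. Test solutions contained HOAc and Me2SO, and solvent and blank controls were included. Each quadrant was center-inoculated with a 2 × 2 mm piece of a 2-week-old mycelial culture. Colony diameter was measured weekly for 3 weeks and reported as total increments (mm). Duplicates were run.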

[4] = test system: Histoplasma capsulatum; assay: Antifungal activity against Histoplasma capsulatum Darling isolate 1106 at 40 ug/ml after 3 weeks (reference value: 31 mm); settings: Darling isolate 1106, 504 h, read-out: DIZ
[5] = test system: Histoplasma capsulatum; assay: Antifungal activity against Histoplasma capsulatum Darling isolate 1106 at 40 ug/ml after 2 weeks (reference value: 25 mm)
[6] = test system: Histoplasma capsulatum; assay: Antifungal activity against Histoplasma capsulatum Darling isolate 1106 at 100 ug/ml after 2 weeks (reference value: 25 mm)
[7] = test system: Histoplasma capsulatum; assay: Antifungal activity against Histoplasma capsulatum Darling isolate 1106 at 60 ug/ml after 2 weeks (reference value: 25 mm)
[8] = test system: Blastomyces dermatitidis; assay: Antifungal activity against Blastomyces dermatitidis Gilchrist & Stokes isolate 1107 at 60 ug/ml after 2 weeks (reference value: 35 mm); settings: Gilchrist & Stokes isolate 1107, 336 h, read-out: DIZ; outline: as §1
[9] = test system: Blastomyces dermatitidis; assay: Antifungal activity against Blastomyces dermatitidis Gilchrist & Stokes isolate 1099 at 40 ug/ml after 3 weeks (reference value: 34 mm); settings: Gilchrist & Stokes isolate 1099, 504 h, read-out: DIZ; outline: as §1
[10] = test system: Blastomyces dermatitidis; assay: Antifungal activity against Blastomyces dermatitidis Gilchrist & Stokes isolate 1107 at 80 ug/ml after 3 weeks (reference value: 40 mm); settings: Gilchrist & Stokes isolate 1107, 504 h, read-out: DIZ; outline: as §1
[11] = test system: Blastomyces dermatitidis; assay: Antifungal activity against Blastomyces dermatitidis Gilchrist & Stokes isolate 1099 at 100 ug/ml after 3 weeks (reference value: 34 mm); outline: as §1
[12] = test system: Blastomyces dermatitidis; assay: Antifungal activity against Blastomyces dermatitidis Gilchrist & Stokes isolate 1099 at 10 ug/ml after 2 weeks (reference value: 27 mm); settings: Gilchrist & Stokes isolate 1099, 336 h, read-out: DIZ; outline: as §1
[13] = test system: Histoplasma capsulatum; assay: Antifungal activity against Histoplasma capsulatum Darling isolate 1098 at 10 ug/ml after 2 weeks (reference value: 21 mm); settings: Darling isolate 1098, 336 h, read-out: DIZ
[14] = test system: Histoplasma capsulatum; assay: Antifungal activity against Histoplasma capsulatum Darling isolate 1106 at 40 ug/ml after 1 week (reference value: 14 mm)
[15] = test system: Histoplasma capsulatum; assay: Antifungal activity against Histoplasma capsulatum Darling isolate 1098 at 80 ug/ml after 2 weeks (reference value: 21 mm)
[16] = test system: Blastomyces dermatitidis; assay: Antifungal activity against Blastomyces dermatitidis Gilchrist & Stokes isolate 1099 at 20 ug/ml after 1 week (reference value: 14 mm); settings: Gilchrist & Stokes isolate 1099, 168 h, read-out: DIZ; outline: as §1
[17] = test system: Histoplasma capsulatum; assay: Antifungal activity against Histoplasma capsulatum Darling isolate 1098 at 20 ug/ml after 1 week (reference value: 12 mm); settings: Darling isolate 1098, 168 h, read-out: DIZ
[18] = test system: Histoplasma capsulatum; assay: Antifungal activity against Histoplasma capsulatum Darling isolate 1106 at 20 ug/ml after 1 week (reference value: 14 mm); settings: Darling isolate 1106, 168 h, read-out: DIZ
[19] = test system: Histoplasma capsulatum; assay: Antifungal activity against Histoplasma capsulatum Darling isolate 1098 at 20 ug/ml after 2 weeks (reference value: 21 mm); settings: Darling isolate 1098, 336 h, read-out: DIZ
[20] = test system: Histoplasma capsulatum; assay: Antifungal activity against Histoplasma capsulatum Darling isolate 1098 at 10 ug/ml after 3 weeks (reference value: 28 mm); settings: Darling isolate 1098, 504 h, read-out: DIZ
[21] = test system: Histoplasma capsulatum; assay: Antifungal activity against Histoplasma capsulatum Darling isolate 1098 at 100 ug/ml after 2 weeks (reference value: 21 mm)
[22] = test system: Histoplasma capsulatum; assay: Antifungal activity against Histoplasma capsulatum Darling isolate 1106 at 80 ug/ml after 3 weeks (reference value: 31 mm)
[23] = test system: Blastomyces dermatitidis; assay: Antifungal activity against Blastomyces dermatitidis Gilchrist & Stokes isolate 1099 at 80 ug/ml after 2 weeks (reference value: 27 mm)
[24] = test system: Blastomyces dermatitidis; assay: Antifungal activity against Blastomyces dermatitidis Gilchrist & Stokes isolate 1107 at 60 ug/ml after 3 weeks (reference value: 40 mm); settings: Gilchrist & Stokes isolate 1107, 504 h, read-out: DIZ; outline: as §1
[25] = test system: Blastomyces dermatitidis; assay: Antifungal activity against Blastomyces dermatitidis Gilchrist & Stokes isolate 1107 at 10 ug/ml after 3 weeks (reference value: 40 mm); settings: Gilchrist & Stokes isolate 1107, 504 h, read-out: DIZ; outline: as §1
[26] = test system: Histoplasma capsulatum; assay: Antifungal activity against Histoplasma capsulatum Darling isolate 1098 at 60 ug/ml after 3 weeks (reference value: 28 mm); settings: Darling isolate 1098, 504 h, read-out: DIZ
[27] = test system: Blastomyces dermatitidis; assay: Antifungal activity against Blastomyces dermatitidis Gilchrist & Stokes isolate 1099 at 60 ug/ml after 1 week (reference value: 14 mm)
[28] = test system: Histoplasma capsulatum; assay: Antifungal activity against Histoplasma capsulatum Darling isolate 1106 at 20 ug/ml after 2 weeks (reference value: 25 mm); settings: Darling isolate 1106, 336 h, read-out: DIZ
[29] = test system: Histoplasma capsulatum; assay: Antifungal activity against Histoplasma capsulatum Darling isolate 1098 at 60 ug/ml after 2 weeks (reference value: 21 mm); settings: Darling isolate 1098, 336 h, read-out: DIZ
[30] = test system: Histoplasma capsulatum; assay: Antifungal activity against Histoplasma capsulatum Darling isolate 1098 at 10 ug/ml after 1 week (reference value: 12 mm); settings: Darling isolate 1098, 168 h, read-out: DIZ
[31] = test system: Blastomyces dermatitidis; assay: Antifungal activity against Blastomyces dermatitidis Gilchrist & Stokes isolate 1099 at 80 ug/ml after 3 weeks (reference value: 34 mm); settings: Gilchrist & Stokes isolate 1099, 504 h, read-out: DIZ; outline: as §1
[32] = test system: Histoplasma capsulatum; assay: Antifungal activity against Histoplasma capsulatum Darling isolate 1106 at 10 ug/ml after 1 week (reference value: 14 mm); settings: Darling isolate 1106, 168 h, read-out: DIZ
[33] = test system: Histoplasma capsulatum; assay: Antifungal activity against Histoplasma capsulatum Darling isolate 1098 at 40 ug/ml after 2 weeks (reference value: 21 mm); settings: Darling isolate 1098, 336 h, read-out: DIZ
[34] = test system: Blastomyces dermatitidis; assay: Antifungal activity against Blastomyces dermatitidis Gilchrist & Stokes isolate 1107 at 40 ug/ml after 2 weeks (reference value: 35 mm); settings: Gilchrist & Stokes isolate 1107, 336 h, read-out: DIZ; outline: as §1
[35] = test system: Blastomyces dermatitidis; assay: Antifungal activity against Blastomyces dermatitidis Gilchrist & Stokes isolate 1099 at 100 ug/ml after 2 weeks (reference value: 27 mm)
[36] = test system: Blastomyces dermatitidis; assay: Antifungal activity against Blastomyces dermatitidis Gilchrist & Stokes isolate 1107 at 100 ug/ml after 2 weeks (reference value: 35 mm); outline: as §1
[37] = test system: Blastomyces dermatitidis; assay: Antifungal activity against Blastomyces dermatitidis Gilchrist & Stokes isolate 1107 at 100 ug/ml after 3 weeks (reference value: 40 mm); settings: Gilchrist & Stokes isolate 1107, 504 h, read-out: DIZ; outline: as §1
[38] = test system: Blastomyces dermatitidis; assay: Antifungal activity against Blastomyces dermatitidis Gilchrist & Stokes isolate 1099 at 100 ug/ml after 1 week (reference value: 14 mm)
[39] = test system: Blastomyces dermatitidis; assay: Antifungal activity against Blastomyces dermatitidis Gilchrist & Stokes isolate 1107 at 100 ug/ml after 1 week (reference value: 20 mm)

## C[C@@H]1CC[C@@H](c2ccoc2)N2C(O)[C@@](C)(Sc3ccccc3)CC[C@@H]12 (some centres undefined)
[1]
  Activity: Active
[2]
  Activity: Active
[3]
  zone of inhibition at 10 µg/mL: 13 mm
[4]
  zone of inhibition at 40 µg/mL: 5 mm
[5]
  Activity: inactive
[6]
  Activity: Active
[7]
  Activity: Active
[8]
  zone of inhibition at 60 µg/mL: 10 mm
[9]
  zone of inhibition at 40 µg/mL: 14 mm
[10]
  zone of inhibition at 80 µg/mL: 7 mm
[11]
  Activity: Active
[12]
  zone of inhibition at 10 µg/mL: 20 mm
[13]
  zone of inhibition at 10 µg/mL: 19 mm
[14]
  Activity: inactive
[15]
  Activity: Active
[16]
  zone of inhibition at 20 µg/mL: 7 mm
[17]
  zone of inhibition at 20 µg/mL: 8 mm
[18]
  zone of inhibition at 20 µg/mL: 6 mm
[19]
  zone of inhibition at 20 µg/mL: 14 mm
[20]
  zone of inhibition at 10 µg/mL: 25 mm
[21]
  Activity: Active
[22]
  Activity: Active
[23]
  Activity: Active
[24]
  zone of inhibition at 60 µg/mL: 14 mm
[25]
  zone of inhibition at 10 µg/mL: 32 mm
[26]
  zone of inhibition at 60 µg/mL: 8 mm
[27]
  Activity: Active
[28]
  zone of inhibition at 20 µg/mL: 11 mm
[29]
  zone of inhibition at 60 µg/mL: 2 mm
[30]
  zone of inhibition at 10 µg/mL: 10 mm
[31]
  zone of inhibition at 80 µg/mL: 4 mm
[32]
  zone of inhibition at 10 µg/mL: 9 mm
[33]
  zone of inhibition at 40 µg/mL: 9 mm
[34]
  zone of inhibition at 40 µg/mL: 15 mm
[35]
  Activity: Active
[36]
  Activity: Active
[37]
  zone of inhibition at 100 µg/mL: 3 mm
[38]
  Activity: Active
[39]
  Activity: Active
